Bioassay records from PubChem BioAssay.
Yeast life ext: compounds extending yeast replicative lifespan, primary screen, S. cerevisiae, OD615; S. cerevisiae growth with nicotinamide; deaD strain in restrictive glucose medium; 130,000 tested, 0.68% active; inhibition of the nicotinamide effect, % at 10 µM;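 active means inhibition above a set limit, placed 3 SD over the median of all compounds, cut at about 26% in these data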
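System: Modified budding yeast, DeaD strain | Buffer or medium: Restrictive glucose medium | Also added: 1.5 mM nicotinamide | Doses: 10 µM single point, 0.25% DMSO | Schedule: 48 h compound exposure at 30 °C, humidified | Detection: Absorbance at 615 nm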
BB579 growth dn: growth inhibitors of yeast BB579 in restrictive medium, primary screen, yeast lifespan-shortening project, S. cerevisiae. 140,000 tested, 0.51% active. inhibition, % at 10 µM. OD615, 48 h. AID 804, 2007;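 active means inhibition above a set limit, 3 SD over the mean compound inhibition, cut at about 44% in these data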
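Material: Saccharomyces cerevisiae DeaD strain BB579, replicative lifespan model yeast; buffer or medium: CSMM-D restrictive synthetic medium containing dextrose (glucose); compound: 10 µM single dose, DMSO 0.25%; timing: 48 h compound exposure at 30 °C after 4 h preincubation; signal: turbidity as optical density at 615 nm; benchmarks: positive control amphotericin B 10 µg/mL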
S1P3 antag: S1P3 receptor antagonists, primary screen, cell-based; Sphingosine 1-phosphate receptor 3 (Homo sapiens), Q99500; CHO S1P3 NFAT-BLA reporter, FRET fluorescence, antagonist mode; inhibition, % at 4.98 µM; 170,000 tested, 0.27% active;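 active means inhibition above the plate cutoff, the mean inhibition of test wells on that plate plus 3 SD, cut at about 28% in these data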;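 further: cells challenged with S1P at its EC80 of 0.8 µM; blue over green emission ratio from cleaved BLA substrate after 4 h stimulation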
Target sequence (Q99500 whole entry, looked up): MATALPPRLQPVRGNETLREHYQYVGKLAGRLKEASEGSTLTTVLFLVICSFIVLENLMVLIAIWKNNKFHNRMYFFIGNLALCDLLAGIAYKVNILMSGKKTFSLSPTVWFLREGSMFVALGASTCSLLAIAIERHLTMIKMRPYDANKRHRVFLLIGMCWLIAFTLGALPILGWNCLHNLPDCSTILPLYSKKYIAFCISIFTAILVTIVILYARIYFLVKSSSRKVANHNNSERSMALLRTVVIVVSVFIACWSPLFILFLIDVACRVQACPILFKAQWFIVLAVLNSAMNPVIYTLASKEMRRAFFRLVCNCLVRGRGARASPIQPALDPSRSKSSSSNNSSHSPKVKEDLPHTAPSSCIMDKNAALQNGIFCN
Each line names hits and unclear results; the compound was inactive in the other large screens. Only some compounds are listed: those with a hit (about 0.98% of all), similar ones and a draw of the others.

COCCn1c(SCC(=O)Nc2ccc(C)cc2)nc2c(oc3ccccc32)c1=O	Yeast life ext 85
CCCCP(=O)(CCCC)Cc1ccccc1	none (no result: S1P3 antag)
O=[N+]([O-])c1ccc(O)c(/C=N/Nc2ccccn2)c1	BB579 growth dn 99
Cc1cc(NC(=O)CSc2nnc(-c3ccncc3)n2-c2ccc(F)cc2)no1	none (no result: Yeast life ext, BB579 growth dn)
Cc1noc(NS(=O)(=O)c2ccc(N3C(=O)c4ccccc4C3=O)cc2)c1C	none
Cn1cccc1C(=O)Nc1nc(-c2ccccn2)cs1	BB579 growth dn 46
CCOC(=O)c1nn(-c2ccccc2)c2nnc(Cc3ccc(C)cc3)c(=O)n12	none
COc1ccc(CNC(=O)CSc2nnc(-c3ccc(NC(C)=O)cc3)n2C)cc1	BB579 growth dn 48
CCSc1nnc(NC(=O)c2cnccn2)s1	none (no result: Yeast life ext, BB579 growth dn)
NC(=O)c1cccnc1Nc1cccc(F)c1	none
O=C(O)/C=C/C(=O)OC1CC2CCC1C2 (stereo unspecified)	none (no result: Yeast life ext, BB579 growth dn)
O=C(CCCSc1ccccc1)Nc1nc(-c2ccccn2)cs1	BB579 growth dn 57 (no result: S1P3 antag)
CCOC(=O)c1nn(-c2ccccc2)c2nnc(Cc3ccccc3)c(=O)n12	Yeast life ext 32
CCOC(=O)N1CCC(=C2c3ccc(Cl)cc3CCc3cccnc32)CC1	Yeast life ext 33
O=C(CCN1CCN(c2ccccc2)CC1)Nc1cccc(Br)c1	none (no result: Yeast life ext, BB579 growth dn)
O=C1c2cccc3cccc(c23)C(=O)N1OS(=O)(=O)c1ccccc1	none (no result: S1P3 antag)
Cc1csc(NC(=O)c2cccn2C)n1	none (no result: S1P3 antag)
Cc1cc(O)c(/C=N/Nc2ccc(F)cc2)c(=O)o1	none (no result: Yeast life ext, BB579 growth dn)
CCC(=Nc1ccc(Cc2ccncc2)cc1)c1c(O)n(C)c(=O)n(C)c1=O	Yeast life ext 27
Cn1ccc(=S)c2ccccc21	none (no result: Yeast life ext, BB579 growth dn)
CCSc1nnc(NC(=O)c2ccccn2)s1	BB579 growth dn 97
Cc1conc1NC(c1cccs1)c1ccc2cccnc2c1O (stereo unspecified)	BB579 growth dn 62
O=C(O)c1cc2c([nH]c1=O)CCCC2	none
CCc1ccc2[nH]c(=O)c(C(c3nnnn3Cc3ccccc3)N3CCOCC3)cc2c1 (stereo unspecified)	none
CCOc1ccc2nc(NC(=O)Nc3cccs3)sc2c1	S1P3 antag 58
CCOC(=O)c1ccc(CNCc2ccc(Br)cc2)cc1	none
Cc1ccc(O)c(-c2cc(-c3ccccc3C)[nH]n2)c1	BB579 growth dn 99
Cc1cc2c(s1)c1cnn(Cc3ccccc3F)c(=O)c1n2C	none (no result: S1P3 antag)
CC(C)COC(=O)NCCOC(=O)Nc1cccc(Cl)c1	none
COCC(C)n1c(C)cc(C(=O)COC(=O)c2ccc3c(c2)NC(=O)CS3)c1C (stereo unspecified)	none
Cc1ccc(S(=O)(=O)ON2C(=O)c3cccc4cccc(c34)C2=O)cc1	Yeast life ext 34
CCOC(=O)c1nn(-c2ccc(F)cc2)c2nc(-c3ccccc3)c(C#N)c(=O)n12	Yeast life ext 27
Cc1cc(C)nc(SCc2cc(=O)c(OC(=O)c3ccc(S(=O)(=O)N4CCCC4)cc3)co2)n1	none
COc1ccc(-c2noc(CSc3nnc(-c4ccncc4)n3-c3ccc(F)cc3)n2)cc1OC	Yeast life ext 148
CCCCCNc1nc(-c2ccccc2)cs1	none (no result: S1P3 antag)
CC(=O)Nc1nc2ccccc2n1CCN1CCOCC1	none (no result: Yeast life ext)
CCOc1cc(/C=N/NC(=O)c2cc(-c3cccnc3)nc3ccccc23)ccc1O	none (no result: Yeast life ext, BB579 growth dn)
Cc1cccc(Cn2ncc(Cl)c(Cl)c2=O)c1	BB579 growth dn 49 (no result: S1P3 antag)
CCOC(=O)/C(C#N)=C\C=C1C=CN(C)C=C1	none (no result: S1P3 antag)
CC(N=Cc1cc([N+](=O)[O-])ccc1O)c1ccccc1 (stereo unspecified)	none (no result: Yeast life ext, BB579 growth dn)
CSCCC(=O)Nc1nc(-c2ccccn2)cs1	none (no result: Yeast life ext, BB579 growth dn)
O=C(Nc1nc(-c2ccccn2)cs1)c1ncc(Cl)c(Cl)c1Cl	BB579 growth dn 59 (no result: S1P3 antag)
O=C(CSc1nnc(-c2ccncc2)n1CC1CCCO1)Nc1ccccc1Cl (stereo unspecified)	none (no result: Yeast life ext, BB579 growth dn)
CC(N=Cc1cccc(O)c1O)c1ccccc1 (stereo unspecified)	BB579 growth dn 96
Cc1ccc(NC(=O)Nc2cnccn2)cc1C	none (no result: Yeast life ext, BB579 growth dn)
CCC(C)N1CC23C=CC(O2)C(C(=O)OCc2ccccc2)C3C1=O (stereo unspecified)	none (no result: S1P3 antag)
COCCn1c(SCC(=O)Nc2ccccc2)nc2c(oc3ccccc32)c1=O	none (no result: Yeast life ext, BB579 growth dn)
CC(C)(C)c1cc(C(F)(F)F)nc(SCCCNC(=O)c2ccco2)n1	S1P3 antag 59
CCOC(=O)c1c(NC(=O)C2C3CCC(O3)C2C(=O)O)sc2c1CCC(CC)C2 (stereo unspecified)	none (no result: Yeast life ext, BB579 growth dn)
CCOC(=O)N1CCN(Cc2ccc(O)c3ncccc23)CC1	none (no result: Yeast life ext, BB579 growth dn)
CCC(=O)Nc1ccc(C(=O)n2nc(C)cc2C)cc1	none
COc1ccc(C2(C(=O)O)CCCC2)cc1	Yeast life ext 35
Cc1ccc(C(=O)NCC(=O)OCC(=O)N2CCCc3ccccc32)cc1	none
CCSc1ncc(/C=N/Nc2ccccc2)n1C	none (no result: S1P3 antag)
CCOC(=O)c1nn(-c2cccc(C)c2)c2nc(-c3ccccc3)c(C#N)c(=O)n12	none (no result: S1P3 antag)
Cc1ccc(C(=O)OCn2ncc(Cl)c(Cl)c2=O)cc1	BB579 growth dn 86 (no result: S1P3 antag)
CCOC(=O)c1[nH]nc(C(=O)c2ccc(Br)cc2)c1O	Yeast life ext 48
O=C1C2C(c3ccccc3)C=CC(c3ccccc3)C2C(=O)N1c1ccccn1 (stereo unspecified)	Yeast life ext 30
Cc1cccc(N=C2Sc3nc4c(C)c(C)ccc4cc3CN2CCN2CCOCC2)c1	BB579 growth dn 99 (no result: S1P3 antag)
O=C(Nc1nc(-c2ccccn2)cs1)c1cc2ccccc2o1	none (no result: Yeast life ext, BB579 growth dn)
CCOc1ccc2nc(NC(=O)Nc3ccccc3)sc2c1	none (no result: S1P3 antag)
CCOc1ccccc1NC(=O)C1CCCCN1S(=O)(=O)c1ccc(F)cc1 (stereo unspecified)	none (no result: S1P3 antag)
Cc1ccc(-c2nnn(CC(=O)N(CC3CCCO3)C(C(=O)NC3CCCCC3)c3ccc(F)cc3)n2)o1 (stereo unspecified)	none (no result: S1P3 antag)
O=[N+]([O-])c1ccccc1-c1cc(-c2cc(Cl)ccc2O)n[nH]1	BB579 growth dn 96
COC(=O)c1cc(NC(=S)Nc2cc(Cl)cc(Cl)c2)cc(C(=O)OC)c1	Yeast life ext 27
CCn1c(C)nc2c(C)[n+](CC(=O)c3ccc(Br)cc3)ccc21	none (no result: Yeast life ext, BB579 growth dn)
O=C(Nc1nc(-c2ccc(Cl)s2)cs1)c1cccs1	none
COc1ccc(-c2cc(-c3cc(C)ccc3O)[nH]n2)cc1	none (no result: Yeast life ext, BB579 growth dn)
CC(C)(C)n1ncc2c(=O)n(CC(=O)Nc3ccc4c(c3)OCCO4)cnc21	none
Cc1ccc(OC(=S)Nc2ccc(O)cc2)cc1	BB579 growth dn 84 (no result: Yeast life ext, S1P3 antag)
O=C(Nc1ccc([N+](=O)[O-])cc1)C1CC1(c1ccccc1)c1ccccc1 (stereo unspecified)	none
COc1ccc(S(=O)(=O)N2CCC(C(=O)NCCc3ccccc3)CC2)cc1OC	none (no result: S1P3 antag)
COCCN1Cc2cc3cc(C)ccc3nc2SC1=Nc1cccc(OC)c1	none (no result: Yeast life ext, BB579 growth dn)
O=C(Nc1nc2ccccc2n1CCN1CCOCC1)c1cn(-c2ccccc2)nc1-c1ccccc1	Yeast life ext 173
CC(Sc1ccccc1)C(=O)Nc1ccc(S(=O)(=O)N2CCOCC2)cc1 (stereo unspecified)	none
CC(=O)Nc1ccc2nc(-c3ccccc3)cn2c1	none
O=C(CSc1ccc(Cl)cc1)NCc1ccncc1	none (no result: Yeast life ext, BB579 growth dn)
CC1(C)C(C=C(Cl)Cl)C1C(=O)Nc1ccc([N+](=O)[O-])cc1 (stereo unspecified)	BB579 growth dn 54
